Measured values: ChEMBL document CHEMBL1165965, “Synthesis and structure-activity relationships of 1,2,3,4-tetrahydropyrido[2,3-b]pyrazines as potent and selective inhibitors of the anaplastic lymphoma kinase” (Bioorg Med Chem, 2010)

Columns and labels:
[1] = molecular target: T1, Mitogen-activated protein kinase 13 (Homo sapiens) (UniProt O15264); test: Inhibition of p38-delta at 1 uM
T1 sequence (whole entry): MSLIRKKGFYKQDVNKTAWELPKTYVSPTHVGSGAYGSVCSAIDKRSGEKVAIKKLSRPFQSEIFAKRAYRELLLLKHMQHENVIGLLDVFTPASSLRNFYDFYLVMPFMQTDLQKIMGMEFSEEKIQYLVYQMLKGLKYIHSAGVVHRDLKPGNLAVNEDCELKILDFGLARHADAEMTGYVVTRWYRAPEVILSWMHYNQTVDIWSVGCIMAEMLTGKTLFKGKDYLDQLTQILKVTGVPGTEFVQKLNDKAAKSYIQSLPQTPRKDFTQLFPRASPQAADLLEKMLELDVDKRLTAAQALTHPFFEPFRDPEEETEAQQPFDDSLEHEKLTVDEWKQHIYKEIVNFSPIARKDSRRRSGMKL

[2] = molecular target: T2, Mitogen-activated protein kinase kinase kinase 2 (Homo sapiens) (UniProt Q9Y2U5); test: Inhibition of MAP3K2 at 1 uM
T2 sequence (whole entry): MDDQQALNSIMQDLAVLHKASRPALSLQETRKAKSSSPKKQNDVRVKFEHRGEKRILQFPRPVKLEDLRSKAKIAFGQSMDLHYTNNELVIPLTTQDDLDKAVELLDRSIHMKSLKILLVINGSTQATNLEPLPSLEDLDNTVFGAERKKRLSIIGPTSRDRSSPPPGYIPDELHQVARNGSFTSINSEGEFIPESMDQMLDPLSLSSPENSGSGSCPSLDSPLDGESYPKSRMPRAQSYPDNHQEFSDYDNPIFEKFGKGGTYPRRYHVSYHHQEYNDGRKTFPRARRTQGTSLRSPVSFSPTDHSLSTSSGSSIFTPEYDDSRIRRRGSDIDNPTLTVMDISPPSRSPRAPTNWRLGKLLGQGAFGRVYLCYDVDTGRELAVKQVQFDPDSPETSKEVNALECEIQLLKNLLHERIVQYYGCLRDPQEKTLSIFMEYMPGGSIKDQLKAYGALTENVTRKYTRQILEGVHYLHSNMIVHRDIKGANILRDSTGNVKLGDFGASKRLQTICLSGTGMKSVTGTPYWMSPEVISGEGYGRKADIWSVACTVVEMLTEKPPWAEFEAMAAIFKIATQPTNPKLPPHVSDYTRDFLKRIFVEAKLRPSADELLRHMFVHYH

[3] = molecular target: Interleukin-1 receptor-associated kinase 1 (Homo sapiens) (UniProt P51617); test: Inhibition of IRAK1 at 1 uM
[4] = molecular target: Maternal embryonic leucine zipper kinase (Homo sapiens) (UniProt Q14680); test: Inhibition of MELK at 1 uM
In short: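 Kinase-panel screen using KINOMEscan technology, with 250–400 kinases per panel. Each compound was tested at a single concentration, and inhibition of each kinase was recorded. Selectivity was summarised as S(90), the fraction of kinases inhibited by more than 90%.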

[5] = molecular target: T3, Uncharacterized serine/threonine-protein kinase SBK3 (Homo sapiens) (UniProt P0C264); test: Inhibition of SgK110 at 1 uM
T3 sequence (whole entry): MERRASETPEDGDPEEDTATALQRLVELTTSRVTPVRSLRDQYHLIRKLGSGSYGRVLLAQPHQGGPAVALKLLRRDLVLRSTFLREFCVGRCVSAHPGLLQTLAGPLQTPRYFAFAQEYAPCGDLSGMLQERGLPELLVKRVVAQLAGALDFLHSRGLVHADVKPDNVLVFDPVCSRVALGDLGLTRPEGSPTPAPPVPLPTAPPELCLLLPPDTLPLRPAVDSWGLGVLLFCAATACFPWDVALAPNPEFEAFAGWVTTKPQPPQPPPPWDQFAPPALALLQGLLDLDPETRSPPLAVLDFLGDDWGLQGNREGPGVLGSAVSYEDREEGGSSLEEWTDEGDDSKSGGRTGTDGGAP

[6] = molecular target: Tyrosine-protein kinase Blk (Homo sapiens) (UniProt P51451); test: Inhibition of BLK at 1 uM
In short: (§1)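 Ambit KINOMEscan screen at a single concentration across a 250–400 kinase panel, recorded as percent inhibition. Selectivity was expressed as S(90), the fraction of kinases inhibited >90%.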

[7] = molecular target: Cyclin-dependent kinase 17 (Homo sapiens) (UniProt Q00537); test: Inhibition of PCTK2 at 1 uM
[8] = molecular target: Cyclin-dependent kinase 16 (Homo sapiens) (UniProt Q00536); test: Inhibition of PCTK1 at 1 uM
[9] = molecular target: Bone morphogenetic protein receptor type-1A (Homo sapiens) (UniProt P36894); test: Inhibition of BMPR1A at 1 uM; in short: as §1
[10] = molecular target: Epidermal growth factor receptor (Homo sapiens) (UniProt P00533); test: Inhibition of EGFR at 1 uM
In short: (§2)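 Single-concentration screen using Ambit Bioscience KINOMEscan technology across a panel of 250–400 kinases. Per-kinase inhibition from this screen was summarized as S(90), the fraction of kinases inhibited by more than 90%.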

[11] = molecular target: Serine/threonine-protein kinase tousled-like 2 (Homo sapiens) (UniProt Q86UE8); test: Inhibition of TLK2 at 1 uM
[12] = molecular target: Serine/threonine-protein kinase pim-1 (Homo sapiens) (UniProt P11309); test: Inhibition of PIM1 at 1 uM
[13] = molecular target: Dual specificity mitogen-activated protein kinase kinase 2 (Homo sapiens) (UniProt P36507); test: Inhibition of MEK2 at 1 uM
[14] = tested on: Tyrosine-protein kinase ABL1 (Homo sapiens), P00519 [M351T]; test: Inhibition of ABL1 M351T mutant at 1 uM; in short: as §1
[15] = molecular target: Cyclin-dependent kinase 11B (Homo sapiens) (UniProt P21127); test: Inhibition of CDC2L1 at 1 uM
[16] = molecular target: Ribosomal protein S6 kinase alpha-5 (Homo sapiens) (UniProt O75582); test: Inhibition of RPS6KA5 C-terminal domain2 at 1 uM
[17] = molecular target: Casein kinase I isoform gamma-3 (Homo sapiens) (UniProt Q9Y6M4); test: Inhibition of CSNK1G3 at 1 uM; in short: as §2
[18] = molecular target: Serine/threonine-protein kinase PAK 4 (Homo sapiens) (UniProt O96013); test: Inhibition of PAK4 at 1 uM
Chain of Serine/threonine-protein kinase PAK 4 (Homo sapiens) (O96013 whole entry, looked up): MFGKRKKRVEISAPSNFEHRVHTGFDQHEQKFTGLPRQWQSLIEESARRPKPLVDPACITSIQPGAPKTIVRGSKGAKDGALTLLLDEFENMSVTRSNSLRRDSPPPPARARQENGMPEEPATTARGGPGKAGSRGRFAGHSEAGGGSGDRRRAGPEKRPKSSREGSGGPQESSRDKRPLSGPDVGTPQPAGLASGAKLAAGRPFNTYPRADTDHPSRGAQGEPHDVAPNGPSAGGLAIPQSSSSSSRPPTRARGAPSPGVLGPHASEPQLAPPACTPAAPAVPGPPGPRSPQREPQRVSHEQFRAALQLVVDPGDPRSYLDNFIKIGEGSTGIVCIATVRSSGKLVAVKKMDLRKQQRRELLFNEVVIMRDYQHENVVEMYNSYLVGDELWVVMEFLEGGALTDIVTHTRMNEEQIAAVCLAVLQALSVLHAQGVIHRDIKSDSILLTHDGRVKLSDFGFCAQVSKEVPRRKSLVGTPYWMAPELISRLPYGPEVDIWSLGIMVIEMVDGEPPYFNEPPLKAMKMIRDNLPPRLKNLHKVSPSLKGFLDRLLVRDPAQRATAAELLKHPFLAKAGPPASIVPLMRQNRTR

Chain of Maternal embryonic leucine zipper kinase (Homo sapiens) (Q14680 whole entry, looked up): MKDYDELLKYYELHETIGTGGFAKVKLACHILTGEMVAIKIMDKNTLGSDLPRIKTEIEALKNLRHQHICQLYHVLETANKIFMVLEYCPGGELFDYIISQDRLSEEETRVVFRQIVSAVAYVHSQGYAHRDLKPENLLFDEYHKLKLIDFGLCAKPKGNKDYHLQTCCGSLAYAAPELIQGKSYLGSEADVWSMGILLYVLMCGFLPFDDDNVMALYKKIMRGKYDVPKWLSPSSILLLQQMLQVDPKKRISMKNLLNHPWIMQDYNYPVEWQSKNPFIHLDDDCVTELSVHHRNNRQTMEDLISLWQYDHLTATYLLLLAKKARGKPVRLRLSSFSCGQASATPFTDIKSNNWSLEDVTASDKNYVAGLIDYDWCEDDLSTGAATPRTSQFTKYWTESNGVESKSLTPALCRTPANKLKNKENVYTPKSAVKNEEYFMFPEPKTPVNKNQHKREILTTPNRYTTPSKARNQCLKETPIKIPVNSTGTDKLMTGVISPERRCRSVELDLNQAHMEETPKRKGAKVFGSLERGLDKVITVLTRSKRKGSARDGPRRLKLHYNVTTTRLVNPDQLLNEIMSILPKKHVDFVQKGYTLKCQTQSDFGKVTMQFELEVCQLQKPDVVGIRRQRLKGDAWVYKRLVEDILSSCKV
Chain of Dual specificity mitogen-activated protein kinase kinase 2 (Homo sapiens) (P36507 whole entry): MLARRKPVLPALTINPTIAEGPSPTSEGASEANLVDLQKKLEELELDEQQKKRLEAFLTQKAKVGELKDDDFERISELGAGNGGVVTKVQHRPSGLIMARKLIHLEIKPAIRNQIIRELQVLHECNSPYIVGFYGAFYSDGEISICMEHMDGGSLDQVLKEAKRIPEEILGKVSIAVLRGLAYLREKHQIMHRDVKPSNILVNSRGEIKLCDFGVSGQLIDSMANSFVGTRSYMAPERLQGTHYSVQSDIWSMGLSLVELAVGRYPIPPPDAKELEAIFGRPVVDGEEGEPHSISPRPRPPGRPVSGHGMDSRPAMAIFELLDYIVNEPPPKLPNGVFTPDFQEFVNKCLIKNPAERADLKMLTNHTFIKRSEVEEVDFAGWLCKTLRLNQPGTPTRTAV
Chain of Cyclin-dependent kinase 11B (Homo sapiens) (P21127 whole entry, the tested form may be a part): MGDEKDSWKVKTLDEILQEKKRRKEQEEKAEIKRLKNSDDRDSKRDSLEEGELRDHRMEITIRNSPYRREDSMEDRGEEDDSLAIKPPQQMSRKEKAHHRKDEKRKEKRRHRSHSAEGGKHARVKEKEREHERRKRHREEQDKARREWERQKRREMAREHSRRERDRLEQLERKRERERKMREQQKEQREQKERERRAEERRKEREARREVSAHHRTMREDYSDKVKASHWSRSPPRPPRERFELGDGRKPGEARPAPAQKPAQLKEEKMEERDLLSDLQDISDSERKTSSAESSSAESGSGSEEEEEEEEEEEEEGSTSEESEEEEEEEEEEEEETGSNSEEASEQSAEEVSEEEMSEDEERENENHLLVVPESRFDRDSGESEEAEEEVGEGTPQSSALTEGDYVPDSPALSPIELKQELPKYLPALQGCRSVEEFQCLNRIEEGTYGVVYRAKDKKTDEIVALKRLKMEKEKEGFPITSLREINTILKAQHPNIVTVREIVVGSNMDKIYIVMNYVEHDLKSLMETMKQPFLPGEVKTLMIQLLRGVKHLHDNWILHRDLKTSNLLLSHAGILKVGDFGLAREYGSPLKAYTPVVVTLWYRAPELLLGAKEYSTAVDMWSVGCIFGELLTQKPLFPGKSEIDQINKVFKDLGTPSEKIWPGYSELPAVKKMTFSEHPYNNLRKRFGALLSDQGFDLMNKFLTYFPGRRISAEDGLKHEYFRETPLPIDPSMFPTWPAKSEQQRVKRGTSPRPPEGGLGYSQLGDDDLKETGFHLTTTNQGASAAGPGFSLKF
Chain of Interleukin-1 receptor-associated kinase 1 (Homo sapiens) (P51617 whole entry, looked up): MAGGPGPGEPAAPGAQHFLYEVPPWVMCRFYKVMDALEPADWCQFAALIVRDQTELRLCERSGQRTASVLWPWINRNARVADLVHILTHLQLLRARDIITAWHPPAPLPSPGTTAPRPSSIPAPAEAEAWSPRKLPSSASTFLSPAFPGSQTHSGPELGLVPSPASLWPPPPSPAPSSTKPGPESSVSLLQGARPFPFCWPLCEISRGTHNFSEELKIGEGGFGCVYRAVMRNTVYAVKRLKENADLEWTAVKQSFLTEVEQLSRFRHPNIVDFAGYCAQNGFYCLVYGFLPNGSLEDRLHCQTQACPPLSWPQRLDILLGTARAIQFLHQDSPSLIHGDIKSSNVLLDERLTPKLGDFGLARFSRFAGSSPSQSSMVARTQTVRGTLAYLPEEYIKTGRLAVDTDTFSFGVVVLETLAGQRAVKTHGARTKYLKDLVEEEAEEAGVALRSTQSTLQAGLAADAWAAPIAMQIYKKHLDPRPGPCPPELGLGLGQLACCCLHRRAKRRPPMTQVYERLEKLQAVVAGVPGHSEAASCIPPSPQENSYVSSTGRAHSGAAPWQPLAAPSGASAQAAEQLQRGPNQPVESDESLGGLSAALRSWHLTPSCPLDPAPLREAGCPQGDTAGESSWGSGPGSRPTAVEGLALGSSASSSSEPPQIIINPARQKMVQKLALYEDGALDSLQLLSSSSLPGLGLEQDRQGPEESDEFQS
Chain of Tyrosine-protein kinase Blk (Homo sapiens) (P51451 2-505 limits assumed): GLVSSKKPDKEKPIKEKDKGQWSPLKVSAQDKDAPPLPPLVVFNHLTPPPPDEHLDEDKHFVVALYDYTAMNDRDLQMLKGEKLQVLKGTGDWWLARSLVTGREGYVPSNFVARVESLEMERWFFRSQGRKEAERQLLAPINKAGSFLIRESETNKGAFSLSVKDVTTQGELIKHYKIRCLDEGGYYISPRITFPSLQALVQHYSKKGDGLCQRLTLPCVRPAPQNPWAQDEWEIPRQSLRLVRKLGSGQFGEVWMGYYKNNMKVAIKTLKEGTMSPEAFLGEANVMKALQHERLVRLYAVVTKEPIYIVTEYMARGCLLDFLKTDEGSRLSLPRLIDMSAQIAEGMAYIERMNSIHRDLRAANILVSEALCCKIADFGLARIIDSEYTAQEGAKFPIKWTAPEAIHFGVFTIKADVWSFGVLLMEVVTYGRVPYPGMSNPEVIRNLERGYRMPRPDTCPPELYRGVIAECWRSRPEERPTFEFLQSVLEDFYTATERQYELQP
Chain of Epidermal growth factor receptor (Homo sapiens) (P00533 whole entry): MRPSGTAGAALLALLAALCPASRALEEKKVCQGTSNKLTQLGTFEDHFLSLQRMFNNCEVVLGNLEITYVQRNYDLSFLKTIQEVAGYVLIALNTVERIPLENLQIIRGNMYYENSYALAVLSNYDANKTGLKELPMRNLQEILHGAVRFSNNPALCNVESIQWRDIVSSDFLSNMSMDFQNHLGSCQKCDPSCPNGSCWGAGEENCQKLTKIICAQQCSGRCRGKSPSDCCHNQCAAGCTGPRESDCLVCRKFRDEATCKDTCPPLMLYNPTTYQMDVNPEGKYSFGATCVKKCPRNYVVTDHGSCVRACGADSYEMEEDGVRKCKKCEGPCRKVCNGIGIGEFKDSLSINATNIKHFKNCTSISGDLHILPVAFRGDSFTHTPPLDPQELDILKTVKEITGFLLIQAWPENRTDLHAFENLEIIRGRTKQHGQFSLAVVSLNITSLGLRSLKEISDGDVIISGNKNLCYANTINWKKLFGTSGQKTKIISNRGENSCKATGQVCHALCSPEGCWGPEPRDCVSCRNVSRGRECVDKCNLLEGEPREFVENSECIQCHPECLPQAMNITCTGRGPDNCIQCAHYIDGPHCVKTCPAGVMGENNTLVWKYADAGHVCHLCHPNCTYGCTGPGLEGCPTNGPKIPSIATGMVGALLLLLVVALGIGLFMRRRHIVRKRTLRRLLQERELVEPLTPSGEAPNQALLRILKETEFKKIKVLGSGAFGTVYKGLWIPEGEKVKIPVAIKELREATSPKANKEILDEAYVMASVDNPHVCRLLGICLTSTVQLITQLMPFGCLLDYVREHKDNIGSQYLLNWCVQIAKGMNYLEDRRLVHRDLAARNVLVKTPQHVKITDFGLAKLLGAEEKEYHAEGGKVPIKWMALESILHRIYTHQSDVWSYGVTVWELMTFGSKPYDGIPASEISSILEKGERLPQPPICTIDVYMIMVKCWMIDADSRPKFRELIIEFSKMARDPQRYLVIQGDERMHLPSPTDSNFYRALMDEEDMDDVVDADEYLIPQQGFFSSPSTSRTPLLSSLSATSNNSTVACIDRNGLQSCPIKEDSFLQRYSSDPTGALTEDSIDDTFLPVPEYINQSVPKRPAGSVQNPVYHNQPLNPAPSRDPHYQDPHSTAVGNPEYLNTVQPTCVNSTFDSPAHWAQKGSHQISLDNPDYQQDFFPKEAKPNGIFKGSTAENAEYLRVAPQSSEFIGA

| SMILES | inhibition [1] [%] | inhibition [2] [%] | inhibition [3] [%] | inhibition [4] [%] | inhibition [5] [%] | inhibition [6] [%] | inhibition [7] [%] | inhibition [8] [%] | inhibition [9] [%] | inhibition [10] [%] | inhibition [11] [%] | inhibition [12] [%] | inhibition [13] [%] | inhibition [14] [%] | inhibition [15] [%] | inhibition [16] [%] | inhibition [17] [%] | inhibition [18] [%] |
| --- | --- | --- | --- | --- | --- | --- | --- | --- | --- | --- | --- | --- | --- | --- | --- | --- | --- | --- |
| CN1CCN(c2ccc(-c3cnc4c(c3)N(Cc3cc(F)ccc3F)CCN4)cn2)CC1 | < 50 | < 50 | < 50 | < 50 | < 50 | < 50 | < 50 | < 50 | < 50 | < 50 | < 50 | < 50 | < 50 | 71.9 | < 50 | < 50 | < 50 | < 50 |
| CC(=O)N1CCN(c2cc(-c3cnc4c(c3)N(Cc3cc(Cl)ccc3C(F)(F)F)CCN4)ccn2)CC1 | < 50 | 81 | < 50 | < 50 | 71 | < 50 | < 50 | < 50 | < 50 | < 50 | < 50 | < 50 | < 50 | < 50 | < 50 | < 50 | < 50 | < 50 |
| CN1CCN(c2ccc(-c3cnc4c(c3)N(Cc3c(F)ccc(F)c3Cl)CCN4)cn2)CC1 | < 50 | < 50 | < 50 | < 50 | < 50 | < 50 | < 50 | < 50 | < 50 | < 50 | < 50 | < 50 | < 50 | 87 | < 50 | < 50 | < 50 | < 50 |
| FC(F)(F)c1ccc(Cl)cc1CN1CCNc2ncc(-c3ccnc(N4CCNCC4)c3)cc21 | < 50 | 93 | < 50 | < 50 | 96 | < 50 | < 50 | < 50 | < 50 | < 50 | < 50 | < 50 | < 50 | < 50 | < 50 | < 50 | < 50 | < 50 |
| CN1CCN(c2ccc(-c3cnc4c(c3)N(Cc3cc(Cl)ccc3Cl)CCN4)cn2)CC1 | < 50 | < 50 | < 50 | < 50 | < 50 | < 50 | < 50 | < 50 | < 50 | < 50 | < 50 | < 50 | < 50 | 68 | < 50 | < 50 | < 50 | < 50 |
| O=C(c1ccc(-c2cnc3c(c2)N(Cc2cc(Cl)ccc2C(F)(F)F)CCN3)cc1)N1CCC(N2CCCC2)CC1 | – | – | – | < 50 | – | < 50 | – | < 50 | < 50 | < 50 | < 50 | < 50 | – | < 50 | – | < 50 | < 50 | < 50 |
| O=C(O)c1ccc(-c2cnc3c(c2)N(Cc2cc(Cl)ccc2C(F)(F)F)CCN3)cc1 | – | – | – | < 50 | – | < 50 | – | < 50 | < 50 | < 50 | < 50 | < 50 | – | < 50 | – | < 50 | < 50 | < 50 |
| CN1CCN(c2ccc(-c3cnc4c(c3)N(Cc3cc(Cl)ccc3C(F)(F)F)CCN4)cn2)CC1 | < 50 | 74 | < 50 | < 50 | < 50 | < 50 | < 50 | < 50 | < 50 | < 50 | < 50 | < 50 | < 50 | < 50 | < 50 | < 50 | < 50 | < 50 |
| O=C(c1ccc(-c2cnc3c(c2)N(Cc2cc(Cl)ccc2C(F)(F)F)CCN3)cc1)N1CCCCC1 | – | – | – | < 50 | – | < 50 | – | < 50 | < 50 | < 50 | < 50 | < 50 | – | < 50 | – | < 50 | < 50 | < 50 |
| COC1CCN(C(=O)c2ccc(-c3cnc4c(c3)N(Cc3cc(Cl)ccc3C(F)(F)F)CCN4)cc2)CC1 | – | – | – | < 50 | – | < 50 | – | < 50 | < 50 | < 50 | < 50 | < 50 | – | < 50 | – | < 50 | < 50 | < 50 |
